Measurements published in ChEMBL document CHEMBL2046403, “Biochemical and pharmacological evaluation of 4-hydroxychromen-2-ones bearing polar C-3 substituents as anticoagulants” (Eur J Med Chem, 2012).
pIC50: −log10 of the molar value.

Key:
Rattus norvegicus [1] = assay: Hepatotoxicity in Wistar albino rat assessed as change in serum iron level at 0.5 mg/kg, ip measured after 24 hrs; assay type: toxicity, organism-based; set-up: dose 0.5 mg/kg, route intraperitoneal; conditions: in vivo
Rattus norvegicus [2] = assay: Hepatotoxicity in Wistar albino rat assessed as change in serum ALT level at 0.5 mg/kg, ip measured after 24 hrs; assay type: toxicity, organism-based; set-up: dose 0.5 mg/kg, route intraperitoneal; conditions: in vivo
Rattus norvegicus [3] = assay: Anticoagulant activity in Wistar rats in vivo assessed as prothrombin time
Rattus norvegicus [4] = assay: Hepatotoxicity in Wistar albino rat assessed as change in serum protein level at 0.5 mg/kg, ip measured after 24 hrs; assay type: toxicity, organism-based; set-up: dose 0.5 mg/kg, route intraperitoneal; conditions: in vivo
Rattus norvegicus [5] = assay: Hepatotoxicity in Wistar albino rat assessed as change in serum gamma-GT level at 0.5 mg/kg, ip measured after 24 hrs; assay type: toxicity, organism-based; set-up: dose 0.5 mg/kg, route intraperitoneal; conditions: in vivo
Plasma [6] = assay: Anticoagulant activity in Wistar albino rat plasma assessed as prothrombin time at 0.1 mg/kg, ip; assay type: functional; conditions: route intraperitoneal
Procedure, shortened: (§1)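 Adult Wistar rats (2.5 months, 220–250 g), three per compound and control, were given a single i.p. dose of 0.1 or 0.5 mg/kg in ethanol solution and sacrificed 24 h later. […] Plasma prothrombin time was measured by Quick method and reported in seconds and as INR, from at least three measurements.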

Plasma [7] = assay: Anticoagulant activity in Wistar albino rat plasma assessed as prothrombin time at 0.5 mg/kg, ip; assay type: functional; conditions: route intraperitoneal
Procedure, shortened: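 Adult Wistar rats (2.5 months, 220–250 g), three per compound and control, were given a single i.p. dose of 0.1 or 0.5 mg/kg in ethanol solution and sacrificed 24 h later. Plasma prothrombin time was measured by Quick method and reported in seconds and as INR, from at least three measurements.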

Rattus norvegicus [8] = assay: Hepatotoxicity in Wistar albino rat assessed as change in serum albumin level at 0.5 mg/kg, ip measured after 24 hrs; assay type: toxicity, organism-based; set-up: dose 0.5 mg/kg, route intraperitoneal; conditions: in vivo
Rattus norvegicus [9] = assay: Hepatotoxicity in Wistar albino rat assessed as change in serum ALP level at 0.5 mg/kg, ip measured after 24 hrs; assay type: toxicity, organism-based; set-up: dose 0.5 mg/kg, route intraperitoneal; conditions: in vivo
Rattus norvegicus [10] = assay: Hepatotoxicity in Wistar albino rat assessed as change in serum AST level at 0.5 mg/kg, ip measured after 24 hrs; assay type: toxicity, organism-based; set-up: dose 0.5 mg/kg, route intraperitoneal; conditions: in vivo
Rattus norvegicus [11] = assay: Hepatotoxicity in Wistar albino rat assessed as change in serum bilirubin level at 0.5 mg/kg, ip measured after 24 hrs; assay type: toxicity, organism-based; set-up: dose 0.5 mg/kg, route intraperitoneal; conditions: in vivo
Plasma [12] = assay: Anticoagulant activity in human plasma assessed as international normalized ratio at 1 mg/ml; assay type: functional
Procedure, shortened: (§2)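 Frozen human plasma (blood type A+) was used. Compounds were prepared at 1 mg/mL in a vehicle of 96% EtOH, 0.9% NaCl, 20% glycerol and phosphate buffer pH 7. Prothrombin time was measured by Quick method and reported in seconds and as INR, with SD from at least three measurements.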

Plasma [13] = assay: Anticoagulant activity in Wistar albino rat plasma assessed as fibrinogen level; assay type: functional
Procedure, shortened: (§3)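 Adult albino Wistar rats (2.5 months old, 220–250 g), three per compound and control. […] Fibrin time and fibrinogen were determined on plasma. Fibrinogen was quantified by biuret method at 540 nm. At least three measurements, reported with standard deviation.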

Plasma [14] = assay: Anticoagulant activity in Wistar albino rat plasma assessed as fibrin time; assay type: functional; procedure, shortened: as §3
Plasma [15] = assay: Anticoagulant activity in human plasma assessed as prothrombin time at 1 mg/ml; assay type: functional; procedure, shortened: as §2
Plasma [16] = assay: Anticoagulant activity in Wistar albino rat plasma assessed as international normalized ratio at 0.5 mg/kg, ip; assay type: functional; conditions: route intraperitoneal; procedure, shortened: as §1
Plasma [17] = assay: Anticoagulant activity in Wistar albino rat plasma assessed as international normalized ratio at 0.1 mg/kg, ip; assay type: functional; conditions: route intraperitoneal; procedure, shortened: as §1

SMILES | pIC50 (Rattus norvegicus [3]) | Activity (Rattus norvegicus [1]) | Activity (Rattus norvegicus [2]) | Activity (Rattus norvegicus [4]) | Activity (Rattus norvegicus [5]) | PT (Plasma [6]) | PT (Plasma [7]) | Activity (Rattus norvegicus [8]) | Activity (Rattus norvegicus [9]) | Activity (Rattus norvegicus [10]) | Activity (Rattus norvegicus [11]) | Ratio (Plasma [12]) | Activity (Plasma [13]) | Time (Plasma [14]) | PT (Plasma [15]) | Ratio (Plasma [16]) | Ratio (Plasma [17])
O=C(O)CCCCNc1nc(-c2c(O)c3ccccc3oc2=O)cs1 | 3.03 | 27.4 µmol/L | 52.6 U/L | 71.5 g/L | 3.5 U/L | 8 s | 10 s | 35.4 g/L | 246 U/L | 231.5 U/L | 1.2 µmol/L | 2.1 | 2.5 g/L | 23.9 s | 22 s | 0.67 | 0.64
O=c1oc2ccccc2c(O)c1-c1csc(Nc2ccc([N+](=O)[O-])cc2)n1 | 2.63 | 14.8 µmol/L | 68.7 U/L | 63 g/L | 3.8 U/L | 8.1 s | 9.1 s | 37.2 g/L | 204 U/L | 264.4 U/L | 1.7 µmol/L | 2.44 | 1.8 g/L | 33.7 s | 25 s | 0.68 | 0.65
Cc1ccccc1Nc1nc(-c2c(O)c3ccccc3oc2=O)cs1 | 2.27 | 29.2 µmol/L | 59.5 U/L | 69.2 g/L | 3.6 U/L | 8.1 s | 8.1 s | 36.3 g/L | 318 U/L | 263.4 U/L | 1.8 µmol/L | 1.7 | 2.1 g/L | 28.7 s | 18.1 s | 0.68 | 0.68
CCN(CC)c1nc(-c2c(O)c3ccccc3oc2=O)cs1 | 3.03 | 25 µmol/L | 64.7 U/L | 63.2 g/L | 4.4 U/L | 8 s | 10 s | 36.7 g/L | 192 U/L | 254.8 U/L | 2 µmol/L | 1.75 | 1.4 g/L | 44.9 s | 18.5 s | 0.67 | 0.64
O=c1oc2ccccc2c(O)c1-c1csc(Nc2cccc3ccccc23)n1 | 3.23 | 24.6 µmol/L | 85 U/L | 72.8 g/L | 4.3 U/L | 9.2 s | 9.7 s | 41.3 g/L | 210 U/L | 345.3 U/L | 2 µmol/L | 2.7 | 1.9 g/L | 33.2 s | 27.5 s | 0.94 | 0.94

Now from value to compound, other results behind:

pIC50 (Rattus norvegicus [3]) | SMILES | Activity (Rattus norvegicus [1]) | Activity (Rattus norvegicus [2]) | Activity (Rattus norvegicus [4]) | Activity (Rattus norvegicus [5]) | PT (Plasma [6]) | PT (Plasma [7]) | Activity (Rattus norvegicus [8]) | Activity (Rattus norvegicus [9]) | Activity (Rattus norvegicus [10]) | Activity (Rattus norvegicus [11]) | Ratio (Plasma [12]) | Activity (Plasma [13]) | Time (Plasma [14]) | PT (Plasma [15]) | Ratio (Plasma [16]) | Ratio (Plasma [17])
2.56 | COC(=O)/C=C(/C)c1c(O)c2ccccc2oc1=O | 54.2 µmol/L | 57.2 U/L | 65.2 g/L | 3 U/L | 8 s | 9 s | 39 g/L | 333 U/L | 154.3 U/L | 1.4 µmol/L | 1.9 | 1.8 g/L | 35.2 s | 20 s | 0.67 | 0.64
2.50 | COC(=O)/C(C(=O)O)=C(\C)c1c(O)c2ccccc2oc1=O | 19.4 µmol/L | 51.8 U/L | 62.8 g/L | 4.4 U/L | 5.7 s | 8.7 s | 35.8 g/L | 215 U/L | 218.4 U/L | 1.8 µmol/L | 1.9 | 3.2 g/L | 19.4 s | 20 s | 0.48 | 0.37
2.94 | COC(=O)/C(C(C)=O)=C(/C)c1c(O)c2ccccc2oc1=O | 23.9 µmol/L | 65.5 U/L | 66.4 g/L | 2.8 U/L | 9.3 s | 9.8 s | 38.9 g/L | 285 U/L | 236.9 U/L | 1.7 µmol/L | 1.8 | 1.6 g/L | 40.7 s | 19 s | 0.94 | 0.92
2.77 | CC(=O)c1c(O)c2ccccc2oc1=O | 26.1 µmol/L | 34.8 U/L | 63.8 g/L | 3.8 U/L | 9.1 s | 9.5 s | 31.9 g/L | 200 U/L | 160.5 U/L | 1.7 µmol/L | 1.25 | 2.5 g/L | 44.9 s | 14 s | 0.9 | 0.9
2.86 | CC(=O)C(C(C)=O)=C(C)c1c(O)c2ccccc2oc1=O | 32.4 µmol/L | 56.4 U/L | 66.5 g/L | 4.4 U/L | 8.6 s | 9.6 s | 40.6 g/L | 223 U/L | 201.4 U/L | 1.5 µmol/L | 1.55 | 2.47 g/L | 24.6 s | 17 s | 0.72 | 0.69
